Calls of active or inactive are those of the source. No cut-off for these calls is given here.

A short description of data set [1]: Volume of distribution at steady state in mouse at 30 mg/kg. It is filed as ADME, organism-based. Also on record: dose 30 mg/kg. The following applies: in vivo, read-out: Vdss.
The test system of data set [2] is Rattus norvegicus. Briefly: Antihyperglycemic activity in Wistar rat assessed as glucose excursion curve at 10 mg/kg, po by glucose tolerance test. It is filed as functional.
For data set [3], the target named is T1, Glucose-dependent insulinotropic receptor (Homo sapiens, UniProt Q8TDV5).
T1 sequence (Q8TDV5 whole entry): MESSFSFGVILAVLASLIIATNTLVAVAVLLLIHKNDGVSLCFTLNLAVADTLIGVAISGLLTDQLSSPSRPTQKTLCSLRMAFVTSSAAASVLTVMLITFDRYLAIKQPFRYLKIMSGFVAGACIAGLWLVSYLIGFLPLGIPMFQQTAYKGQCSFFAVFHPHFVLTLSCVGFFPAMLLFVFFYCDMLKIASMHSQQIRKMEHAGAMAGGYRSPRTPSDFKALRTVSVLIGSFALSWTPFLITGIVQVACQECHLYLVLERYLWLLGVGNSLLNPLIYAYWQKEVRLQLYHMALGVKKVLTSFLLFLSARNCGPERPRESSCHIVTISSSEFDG
Briefly: Agonist activity at human GPR119 receptor expressed in CHO-K1 cells co-expressing 6CRE-luciferase gene after 5 hrs by luciferase reporter gene assay. The data set is classed as functional, cell-based. To be noted: read-out: pEC50 (converted).

In data set [4] the test system is Mus musculus. Kind of data set: Increase in GIP level in GPR119 knockout mouse at 30 mg/kg, po after 60 mins by ELISA relative to control. It is filed as functional, organism-based. Also on record: dose 30 mg/kg. The method, boiled down: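 Overnight-fasted wild-type or GPR119 knockout mice were given vehicle (0.5% HPMC/0.1% Tween80) or 30 mg/kg orally at 10 mL/kg. Cardiac blood was drawn 60 min post-dose under isoflurane into chilled K2-EDTA with DPP-4 inhibitor and aprotinin (250 KIU/mL). Plasma was prepared at 4 °C and held at −80 °C. Total GIP was measured by ELISA; n = 10.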
In general terms: ELISA stands for enzyme-linked immunosorbent assay.

The nature of data set [5]: Volume of distribution at steady state in rat at 30 mg/kg. The data set is classed as ADME, organism-based. On the set-up: dose 30 mg/kg. The following applies: in vivo, read-out: Vdss.
Data set [6] deals with Rattus norvegicus. Briefly: Increase of glucose infusion rate in Wistar rat at 10 mg/kg, po. It is filed as functional, organism-based. Also on record: dose 10 mg/kg. In outline:
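Catheterized male Wistar rats (300–350 g, jugular and femoral lines, one week recovery) were fasted overnight and gavaged with vehicle (n = 19) or compound (n = 8). After ~90 min, an IV glucose bolus over 15–30 s was followed by variable-rate glucose infusion. The infusion was adjusted to clamp plasma glucose at 190–210 mg/dL, and the required infusion rate was recorded. Serum glucose was measured by analyzer.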

Data set [7] can be described thus: Cmax in rat at 30 mg/kg. The data set is classed as ADME, organism-based. Also on record: dose 30 mg/kg. The following applies: in vivo.
Data set [8] has as its system Mus musculus. Kind of data set: Toxicity in C57BL/6 mouse assessed as effect on food intake at 10 mg/kg, po measured up to 24 hrs. On the set-up: dose 10 mg/kg, route oral. The data set is classed as organism-based. The following applies: in vivo. The method, boiled down: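 Individually housed male C57BL/6 mice were fasted overnight and given 10 mg/kg. Normal-chow hoppers were weighed and returned. Hopper weights were recorded at 1, 2, 4, 6 and 24 h post-dose and compared with vehicle-treated mice.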

Data set [9] relates to Mus musculus. Kind of data set: Increase in GLP-1 level in GPR119 transgenic wild type mouse at 30 mg/kg, po after 60 mins by electrochemiluminescence assay relative to control. It is filed as functional. In outline:
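Wild-type and GPR119 knockout mice, fasted overnight, received vehicle (0.5% HPMC/0.1% Tween80) or 30 mg/kg by oral gavage at 10 mL/kg. At 60 min, blood was taken by cardiac puncture under isoflurane into chilled K2-EDTA tubes with DPP-4 inhibitor and aprotinin (250 KIU/mL). Plasma was spun at 4 °C and stored at −80 °C. Total GLP-1 was measured by electrochemiluminescence immunoassay; n = 10.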

Data set [10] can be described thus: Clearance in mouse at 30 mg/kg. It is filed as ADME, organism-based. On the set-up: dose 30 mg/kg. The following applies: in vivo.

`CC(C)OC(=O)N1CCC(Oc2ncnc3c2CCN3c2ccc(S(C)(=O)=O)cc2F)CC1`: the Vd in [1] turned out to be 0.7 L/kg; in data set [5] it was 1.5 L/kg. Besides, the Activity in [2] is 43%; in data set [8], “Non-toxic”. For the same compound, in [3], the EC50 was 50.1 nM. Besides, the result in [4] was inactive. In addition, in data set [6], the result was Active. In data set [7], this compound had a Cmax of 9 µM. In addition, in data set [9], the “fold change (FC)” value is on record as 4. The same compound returned a clearance in [10] of 7.2 mL/min/kg.

The Cmax is the maximum level reached in the sampled fluid or tissue. What is called clearance is a measure of how efficiently the substance is removed, as volume per time.

(Values after ChEMBL document CHEMBL2176966, “Discovery of 6,7-dihydro-5H-pyrrolo[2,3-a]pyrimidines as orally available G protein-coupled receptor 119 agonists” (J Med Chem, 2012).)
